Assay outcomes: PubChem BioAssay, NMMLSC
MEKK2 WT-MEK5 – raises or lowers MEK5 binding to wildtype human MEKK2 PB1 domain | bead flow cytometry, Alexa488-MEK5 binding to MEKK2 WT; actives lie on both sides | binding response (% of control), % at 10 µM | Q9Y2U5 | 1.1% of 290,000 active; in the data active = binding response below about 67% or above about 130%
MEKK3 PB1 HTS – modulators (inhibitors or enhancers) of MEK5 binding to human MEKK3 PB1 domain | Q99759 | bead-based flow cytometry, Alexa488-MEK5 binding to MEKK3; actives lie on both sides; 0 = blocked by unlabeled MEK5, 100 = vehicle | binding response (% of control), % at 10 µM | 1.4% of 290,000 active | AID 1529;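 active = binding response more than 3 SD above or below the average of its plate-row segment, actives on both sides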;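 also: Alexa488 bead fluorescence after subtracting the streptavidin-only scavenger bead signal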
ABCG2 block – blocks JC-1 efflux by human ABCG2 transporter | inhibition, % at 6.6 µM | IgMXP3 cells, flow cytometry | Q9UNQ0 | 0.1% of 190,000 active;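 active = inhibition above 80%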;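 also: 0% = DMSO and 100% = nicardipine control wells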
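material = IgMXP3 (ABCG2) plus far-red-tagged CCRF-Adr (ABCB1) cells | amount = 3 million cells/mL, equal mix of both lines | also added = JC-1 transporter substrate | dosing = one concentration, 6.6 µM final | schedule = 10 min at 25 °C | measured by = flow cytometric JC-1 green MFI at 530 nm | read-out basis = percent efflux inhibition, scaled nicardipine 100% to DMSO 0%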
ABCB1 block – blocks JC-1 efflux by human ABCB1 transporter; inhibition, % at 6.6 µM; CCRF-Adr cells, flow cytometry; AID 1326; P08183; 0.067% of 190,000 active; in the data active = inhibition above about 40%;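 also: 0% = vehicle and 100% = reference inhibitor; higher value means more JC-1 retained so stronger ABCB1 efflux block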
MEKK2mut PB1 HTS – signal of MEK5 binding to mutant human MEKK2 PB1 domain. bead flow cytometry, Alexa488-MEK5 binding to MEKK2 mutant. percent response, % at 10 µM. 0.35% of 290,000 active. AID 1530; in the data active = percent response above about 24%, passing the limit was not always enough
Starred values were filed as active, the others as inactive; [ ] = another dose, or the depositor's remark. The list is not random: actives were taken first. Their share in the collection is about 2.3%.

Screening CCN1CCN(C(=O)C(=O)c2cn(CC(=O)N3CCCCCC3)c3ccccc23)CC1 returned MEKK2 WT-MEK5 56*, MEKK3 PB1 HTS 102 and MEKK2mut PB1 HTS 9.
Screening Cc1ccc(/C=C/C(=O)OCC(=O)Nc2cccc(S(=O)(=O)N(C)C)c2)o1 returned MEKK2 WT-MEK5 10*, MEKK3 PB1 HTS 104, ABCG2 block 15, ABCB1 block 1 and MEKK2mut PB1 HTS 11.
For Oc1cccc(C(O)CNCc2ccc(-c3ccccc3)cc2)c1 (configuration not stated) the results were MEKK2 WT-MEK5 128, MEKK3 PB1 HTS 105, ABCG2 block 18, ABCB1 block 1 and MEKK2mut PB1 HTS 2.
Screening CCCN(CCC)C(=O)CSc1nc2ccccc2c(=O)n1C1CCCC1 returned MEKK2 WT-MEK5 85, MEKK3 PB1 HTS 88, ABCG2 block 44, ABCB1 block 52* and MEKK2mut PB1 HTS -5.
COC(=O)c1ccc(N2CCN(C)CC2)c(NC(=O)c2sc3ccccc3c2Cl)c1 was read as MEKK2 WT-MEK5 172*, MEKK3 PB1 HTS 111 and MEKK2mut PB1 HTS 22.
CC(C)(C)c1ccc(COC(=O)Nc2ccc(F)cc2)cc1 was read as MEKK2 WT-MEK5 104, MEKK3 PB1 HTS 102, ABCG2 block 3, ABCB1 block 0 and MEKK2mut PB1 HTS 2.
For COc1ccc(C(=O)NCCc2c[nH]c3ccccc23)cc1[N+](=O)[O-] the results were MEKK2 WT-MEK5 109, MEKK3 PB1 HTS 104 and MEKK2mut PB1 HTS 6.
Screening Cc1cccc(C(=O)Nc2ccc(C)c(OC(=O)c3cccc(C)c3)c2)c1 returned MEKK2 WT-MEK5 -2.0*[inhibitor], MEKK3 PB1 HTS 2.0*[inhibitor], ABCG2 block 1, ABCB1 block 0 and MEKK2mut PB1 HTS -26.
Screening COCCOC(=O)/C(=C/c1ccc(OC(=O)c2ccccc2)cc1)C(C)=O returned MEKK2 WT-MEK5 4.0*, MEKK3 PB1 HTS 96, ABCG2 block 33, ABCB1 block 1 and MEKK2mut PB1 HTS 17.
`CNc1nc(Cl)c(SC)c(NCc2cccc(OC)c2)n1` gave MEKK2 WT-MEK5 105, MEKK3 PB1 HTS 103 and MEKK2mut PB1 HTS 5.
`Cc1[nH]c2ccccc2c1/C=N/Nc1ccc([N+](=O)[O-])cc1` gave MEKK2 WT-MEK5 24*, MEKK3 PB1 HTS 91, ABCG2 block 7, ABCB1 block 8 and MEKK2mut PB1 HTS 43.
Screening O=C(COc1ccc2c(-c3ccccc3)cc(=O)oc2c1)NCc1cccs1 returned MEKK2 WT-MEK5 4.0*, MEKK3 PB1 HTS 93, ABCG2 block 32, ABCB1 block 0 and MEKK2mut PB1 HTS 5.
For Cc1ccc2nc(N(CCCN(C)C)C(=O)CN3C(=O)c4ccccc4C3=O)sc2c1 the results were MEKK2 WT-MEK5 125, MEKK3 PB1 HTS 100, ABCG2 block 2, ABCB1 block 2 and MEKK2mut PB1 HTS 9.
Screening COc1ccc(-n2ccn3c(CCC(=O)N4CCN(c5cccc(C)c5C)CC4)nnc3c2=O)cc1 returned MEKK2 WT-MEK5 102, MEKK3 PB1 HTS 103 and MEKK2mut PB1 HTS -3.
`CN1C(=O)[C@@H]2[C@@H]3C[C@@H]([C@H]4ON=C(c5ccc(Cl)cc5)[C@@H]34)[C@@H]2C1=O` gave MEKK2 WT-MEK5 101, MEKK3 PB1 HTS 102, ABCG2 block 0, ABCB1 block 0 and MEKK2mut PB1 HTS -1.
O=C(CSc1nc2c(c(=O)n1-c1ccc(Cl)cc1)SCC2)NCc1ccco1 was read as ABCG2 block 5 and ABCB1 block 0.
Screening CCCCCCCCOC(=O)c1c(CSC(=N)N)n(C)c2cc(Br)c(OC(C)=O)cc12 returned MEKK2 WT-MEK5 281*, MEKK3 PB1 HTS 105 and MEKK2mut PB1 HTS 136*.
Cc1ccc(S(=O)(=O)N(CCCO)Cc2cc3c(C)ccc(C)c3[nH]c2=O)cc1 was read as MEKK2 WT-MEK5 -2.0*, MEKK3 PB1 HTS 90, ABCG2 block 1, ABCB1 block 1 and MEKK2mut PB1 HTS -12.
`COCCCN=CC1=C(O)CC(C)(C)CC1=O` gave MEKK2 WT-MEK5 101, MEKK3 PB1 HTS 102, ABCG2 block 0, ABCB1 block 0 and MEKK2mut PB1 HTS 3.
Screening O=C(O)CCCNc1cc(N2CCN(C(=O)c3ccco3)CC2)c2noc3c2c1C(=O)c1ccccc1-3 returned MEKK2 WT-MEK5 60*[inhibitor], MEKK3 PB1 HTS 67*[inhibitor] and MEKK2mut PB1 HTS -11.
`O=[N+]([O-])c1cccc(N/N=C/c2cccc(O)c2O)c1` gave MEKK2 WT-MEK5 94, MEKK3 PB1 HTS 102, ABCG2 block 1, ABCB1 block -1 and MEKK2mut PB1 HTS -6.
